The values below come from paper PMC4111568 (Bioorganic & medicinal chemistry, 2011).

This experiment concerns CWR22rv-1 cells. Description: Cell death of CWR22rv-1 prostate cancer cells. As to conditions: 25 μM, after 24 h. Type of experiment: cell-based, human. The method in brief:
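CWR22Rv1 cells were seeded at 300,000 cells/well in RPMI 1640 with 10% FBS, 2.5 mM L-glutamine and penicillin-streptomycin at 37 °C, 5% CO2, then serum-starved overnight. Test compound (DMSO stock, diluted in serum-free RPMI) was applied in triplicate for 24–72 h. Cells were trypsinised, fixed in 70% ethanol, treated with RNase (5 μg/mL), stained with propidium iodide (50 μg/mL), and DNA content/cell-cycle fractions were measured by flow cytometry.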

As to `CCCCCCCC(O)(C(N)=O)c1cccc(Cl)c1` (racemic) [(±)-1, 2-(3-chlorophenyl)-2-hydroxynonanamide], the cell death entry was “marginal effects”.
